# Laboratory results published in ChEMBL document CHEMBL1144067, “Cancer chemopreventive agents (antitumor-promoters) from Ajuga decumbens” (J Nat Prod, 1999).
# How the values were obtained:
# Mus musculus [1] = assay: Toxicity in 4NQO-induced/glycerol-promoted carcinogenesis mouse model assessed change in body weight at 1.27 mg/week administered twice weekly after 5 weeks of initiation for 22 weeks; type: organism-based; details: in vivo
# How it was run: (§1)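 Female ICR mice in the 4NQO (0.3 mg s.c.)-initiated, 8% glycerol drinking-water-promoted lung model, 15 per group, test agent at 0.0025% or 0.005%. Body weight recorded at end of the 22-week promotion period.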
# Mus musculus [2] = assay: Toxicity in 4NQO-induced/glycerol-promoted carcinogenesis mouse model assessed change in body weight at 2.54 mg/week administered twice weekly after 5 weeks of initiation for 22 weeks; type: organism-based; details: in vivo; how it was run: as §1
# Raji [3] = assay: Inhibition of 12-O-tetradecanoylphorbol-13-acetate induced EBV-early antigen activation in human Raji cells at 1000 molar ratio relative to control; type: cell-based; details: human gammaherpesvirus 4
# How it was run: (§2)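 Raji cells in RPMI-1640 treated 48 h at 37 °C with n-butyric acid (4 mmol), TPA (32 pmol = 20 ng/mL) and test agent at 10, 100, 500 or 1000 mol ratio/TPA (0.32–32 nmol). EA-positive cells in smears detected by indirect immunofluorescence; induction expressed relative to TPA positive control (100%), n = 3, ±S.D.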
# Raji [4] = assay: Inhibition of 12-O-tetradecanoylphorbol-13-acetate induced EBV-early antigen activation in human Raji cells at 500 molar ratio relative to control; type: cell-based; details: human gammaherpesvirus 4; how it was run: as §2
# Raji [5] = assay: Inhibition of 12-O-tetradecanoylphorbol-13-acetate induced EBV-early antigen activation in human Raji cells at 100 molar ratio relative to control; type: cell-based; details: human gammaherpesvirus 4; how it was run: as §2
# Raji [6] = assay: Inhibition of 12-O-tetradecanoylphorbol-13-acetate induced EBV-early antigen activation in human Raji cells at 10 molar ratio relative to control; type: cell-based; details: human gammaherpesvirus 4; how it was run: as §2
# [7] = Cytotoxicity against human Raji cells assessed as cell viability at 500 molar ratio after 48 hrs; type: cell-based; details: read-out: Activity
# How it was run: (§3)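 Raji cells (EBV genome-carrying, Burkitt's lymphoma-derived) grown in RPMI-1640 and incubated 48 h at 37 °C with 4 mmol n-butyric acid, 32 pmol TPA (20 ng/mL) and test agent at 10–1000 mol ratio/TPA (0.32–32 nmol). Viability given as percentage of Raji cells; n = 3, ±S.D.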
# [8] = Cytotoxicity against human Raji cells assessed as cell viability at 100 molar ratio after 48 hrs; type: cell-based; details: read-out: Activity; how it was run: as §3
# [9] = Cytotoxicity against human Raji cells assessed as cell viability at 10 molar ratio after 48 hrs; type: cell-based; details: read-out: Activity; how it was run: as §3
# Mus musculus [10] = assay: Inhibition of DMBA-induced/TPA-promoted carcinogenesis in mouse assessed as number of skin papillomas per mouse at 85 nmol administered twice weekly after 1 week of initiation for 10 weeks; type: functional
# How it was run: (§4)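 Female SPF ICR mice, 6 weeks old, 15 per group, backs shaved; single topical DMBA initiation (100 μg, 390 nmol) in 0.1 mL acetone. From 1 week after, promotion with TPA 1.7 nmol twice weekly, plus 85 nmol test agent. Papilloma incidence and number per mouse monitored weekly for 20 weeks.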
# Mus musculus [11] = assay: Inhibition of DMBA-induced/TPA-promoted carcinogenesis in mouse assessed as number of skin papillomas per mouse at 85 nmol administered twice weekly after 1 week of initiation for 20 weeks; type: functional; how it was run: as §4
# Mus musculus [12] = assay: Inhibition of DMBA-induced/TPA-promoted carcinogenesis in mouse assessed as number of mouse bearing papillomas at 85 nmol administered twice weekly after 1 week of initiation for 8 weeks; type: functional; set-up: scale not given: the % may be the effect or the level left; how it was run: as §4
# Mus musculus [13] = assay: Inhibition of DMBA-induced/TPA-promoted carcinogenesis in mouse assessed as number of mouse bearing papillomas at 85 nmol administered twice weekly after 1 week of initiation for 10 weeks; type: functional; set-up: scale not given: the % may be the effect or the level left; how it was run: as §4
# Mus musculus [14] = assay: Inhibition of DMBA-induced/TPA-promoted carcinogenesis in mouse assessed as number of mouse bearing papillomas at 85 nmol administered twice weekly after 1 week of initiation for 17 weeks; type: functional; set-up: scale not given: the % may be the effect or the level left; how it was run: as §4
# Mus musculus [15] = assay: Inhibition of 4NQO-induced/glycerol-promoted carcinogenesis in mouse assessed number of pulmonary tumors per mouse at 1.27 mg/week administered twice weekly after 5 weeks of initiation for 22 weeks; type: functional
# How it was run: (§5)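 Female SPF ICR mice (6 weeks old), 15 per group. Initiation by single s.c. injection of 0.3 mg 4NQO in olive oil–cholesterol (20:1); promotion with 8% glycerol in drinking water ad libitum, test agent given at 0.0025% or 0.005%. Killed by cervical dislocation after 22-week promotion; pulmonary tumors counted per lobe under dissecting microscope. Student's t-test vs 4NQO + glycerol group.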
# Mus musculus [16] = assay: Inhibition of 4NQO-induced/glycerol-promoted carcinogenesis in mouse assessed number of mouse with pulmonary tumors at 1.27 mg/week administered twice weekly after 5 weeks of initiation for 22 weeks; type: functional; set-up: scale not given: the % may be the effect or the level left; how it was run: as §5
# Mus musculus [17] = assay: Inhibition of 4NQO-induced/glycerol-promoted carcinogenesis in mouse assessed number of pulmonary tumors per mouse at 2.54 mg/week administered twice weekly after 5 weeks of initiation for 22 weeks; type: functional; how it was run: as §5
# Mus musculus [18] = assay: Inhibition of 4NQO-induced/glycerol-promoted carcinogenesis in mouse assessed number of mouse with pulmonary tumors at 2.54 mg/week administered twice weekly after 5 weeks of initiation for 22 weeks; type: functional; set-up: scale not given: the % may be the effect or the level left; how it was run: as §5
smiles,measurement,setting,value
CC(=O)O[C@@]1(C)C[C@@H](O)[C@]2(O)C=CO[C@@H](O[C@@H]3O[C@H](CO)[C@@H](O)[C@H](O)[C@H]3O)[C@@H]21,Activity,Mus musculus [1],Non-toxic
same,Activity,Mus musculus [2],Non-toxic
same,EBV-EA induction remaining (% of TPA control),Raji [3],0%
same,EBV-EA induction remaining (% of TPA control),Raji [4],19.9%
same,EBV-EA induction remaining (% of TPA control),Raji [5],62.6%
same,EBV-EA activation relative to TPA control,Raji [6],89.5%
same,"viability at 48 h, 500 molar ratio",[7],> 80%
same,"viability at 48 h, 100 molar ratio",[8],> 80%
same,"viability at 48 h, 10 molar ratio",[9],> 80%
same,Activity,Mus musculus [10],2
same,Activity,Mus musculus [11],6
same,Activity,Mus musculus [12],10%
same,Activity,Mus musculus [13],20%
same,Activity,Mus musculus [14],80%
same,Activity,Mus musculus [15],1.1
same,Activity,Mus musculus [16],53.3%
same,Activity,Mus musculus [17],0.9
same,Activity,Mus musculus [18],46.6%
